Test system: MS2 coat protein
Assay: apparent Kd, MS2 coat protein; higher = weaker binding; RNA-MaP array; FMN 200 µM where present
Summary of the method: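 Designs were transcribed by stalled E. coli RNA polymerase on Illumina sequencing-chip clusters. They were titrated with SNAP-549-labelled MS2 coat protein from 0.7 or 1.5 nM, doubling to 3 µM, in 100 mM Tris-HCl pH 7.5, 80 mM KCl, 4 mM MgCl2, BSA, DTT, yeast tRNA and Tween-20, without and then with constant ligand. The apparent Kd is the median of filtered per-cluster fits after normalisation of green signal to red-channel RNA signal and control-cluster median Fmax.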

[1] = designed as: ON switch for flavin mononucleotide, no ligand
[2] = ligand present: flavin mononucleotide, designed as: ON switch for flavin mononucleotide
[3] = designed as: OFF switch for flavin mononucleotide, no ligand
[4] = ligand present: flavin mononucleotide, designed as: OFF switch for flavin mononucleotide

| Sequence | apparent Kd [1] [nM] | apparent Kd [2] [nM] | apparent Kd [3] [nM] | apparent Kd [4] [nM] |
| --- | --- | --- | --- | --- |
| CCCAAACUUGGGCUUGGCGGUGCAUAGGAUAUCCUUGGACAUGAGGAUCACCCAUGUACAACUGUGGAGAAGGGUGCAGGGCCU | 31.2 | 8.61 | – | – |
| ACUUUAGUAUCACAUGUAUUACAUGAGGAUCACCCAUGUUACUAGGAUAUGUAUUAGAAUUUACAACAGAAGGAGUAAGAAUGU | – | – | 8.17 | 9.83 |
| UUUCCGCGAGGAUAUACGGGCUGUGCUUUUCAUUUCUUACAACAUGAGGAUCACCCAUGUAGAAGGUGCUUCUU | – | – | 208 | 196 |
| GUGCGUGGCUAGGAUAUUGUGGAGUUUAGUCAGCGAGAAGGGACUACAUGAGGAUCACCCAUGUGUAGUUGCUC | – | – | 212 | 198 |
| GCUCGGCCAAAAUAAAACGACGCGAAGGAUAUACACCUGGGUACUCCUACAUGAGGAUCACCCAUGUAGAAGGUCGCGGGCUUG | – | – | 45 | 46.4 |
| GCUAGUAUUGCAGGAUAUUGUGAAUAAUUAUUUCAAGAAGGGCAUUACAUGAGGAUCACCCAUGUCAUCCUUUUGAAUACUAGC | – | – | 5.67 | 7.63 |
| AUCAGCUCGUCAGGAUAUACGUCACUGCGUCAGAAGUGUGGUAAGAUCACAUGAGGAUCACCCAUGUAGAAGGGACGAGCUGAU | – | – | 23.4 | 253 |
| UUUUACAUAGGAUAUAGUUUCUUUUACAUGAGGAUCACCCAUGUCUCUCCUCUCUCUCUUCUAGAAGGAUGUUUCU | – | – | 80.1 | 72 |
| GGAUCGUAUGUCAGGAUAUACCACUGGAUACAGUGGUAGAAGGGACAUGAGGAUCACCCAUGUCCUAUCGAUCC | – | – | 13 | 16.6 |
| GCCUAGCCCAAGCCCACGGCAUCACAGGAUAUGCCGAUAACAUGAGGAUCACCCAUGUCAACUCCGCAGAAGGGUGAUAUCGUG | 75.9 | 10 | – | – |
| AAGUUAUAUACAUGAGGAUCACCCAUGUCAAAGGGAGUAAUCAGAAGGUACUAUUCAAUAAUUAGUAAGGAUAUGAAUUUUUAG | 39.5 | 30.6 | – | – |
| UUAUUUAGGUAGGAUAUCGAUAUUAUUCCCUAUCGAGAAGGGUCUACAUGAGGAUCACCCAUGUUAGCAUGUUU | – | – | 22.3 | 22.2 |
| GGUAGGAUCGCAGGAUAUGCUAUCCUUUGGGUAGCAGAAGGGUGAUAACAUGAGGAUCACCCAUGUCCUACCGGGCGUGAGCCC | 57.8 | 1590 | – | – |
| AAUAAACAUGAGGAUCACCCAUGUCAGGAUAUGCGUCUAUCCUUAUACCAUAGAUACGGCAGAAGGGACUAAUA | – | – | 24.9 | 31 |
| UUUUUGUGAGGAUAUGCAAUAUCUUCUAUUUAUUAUUAAUUGCAGAAGGCACAUGAGGAUCACCCAUGUAUUUU | – | – | 19.2 | 24.2 |
| GGAUAGGACAGAGGAUAUACGUGCUAGAGAUACUAGCAAAAUUUCCUCACAUGAGGAUCACCCAUGUAGAAGGCUGUCCUAUCU | – | – | 45.2 | 882 |
| AGCUAUUACGAAGGAUAUUGUGACAUGAGGAUCACCCAUGUUUUCAUGAUUAAUUGUGAUCACGUCGAGAAGGUUGUACUAACA | 52.4 | 54.5 | – | – |
| AAAAAACAUGAGGAUCACCCAUGUCAAAAGACGUGAGGAUAUGUACAGACUUCGGUCUGUACAGAAGGCAUGUCAA | 30.1 | 16.5 | – | – |
| CCAGCGAGUGUGAGGAUAUGCUGGUCCUUGGAUCAGCAGAAGGCACAUGAGGAUCACCCAUGUGAAAACGUUGG | – | – | 28.8 | 179 |
| GUAUAUAUGUGGUACAUGAGGAUCACCCAUGUGUCUUUACAUGAGGAUAUGGAUUCUAAUUGGAUCCAGAAGGCAUGUAUAUAC | 33 | 23.7 | – | – |
| CUGAGUAGUCAGGAUAUGUGGUACAAAAGUACUGCAGAAGGGAUUACAUGAGGAUCACCCAUGUUUUCUUCAUG | – | – | – | 125 |
| ACAUUGCGAGGAUAUACAUGAGGAUCACCCAUGUGGUGGCAGAUACGGUAGGGCUAGUGUAGAAGGUGUCAUGG | – | – | 528 | 435 |
| UGAUCUGUCGCAGGAUAUUACGUUCGGGAUCUCACAUGAGGAUCACCCAUGUAAGAAGGGCGAACAGCAUUCCGGGUCGGGCAA | – | – | 19.6 | 75.4 |
| AUAUCUCCCUAGAAGGUGGAACGACAAUUGCAUCACGUAGUUGGCGAUCCAAGGAUAUGGGACAUGAGGAUCACCCAUGUGGAU | 16.4 | 8.81 | – | – |
| UACAUUACUUAGAAGGGAUAUAUAUAAUUUUAAUCAGGAUAUAGAUACAGUACAACAUGAGGACAUGAGGAUCACCCAUGUAUU | 31.4 | 23.2 | – | – |
| CAUUAAUUCAUUAUAGUAAUUUUACAGGAUAUGUAACAUGAGGAUCACCCAUGUAUUCUAGGUUAACAGAAGGGUAUUACUUGU | – | – | 28.9 | 20.7 |
| GCAGGCUUCGAGAAGGACAUGAGGAUCACCCAUGUGCGUGUGAAGCAGCCGUGAGGCUGCAUCAUGUAGGAUAUCGGAGUCUGU | – | – | 77.8 | 650 |
| CGGUCAUGAGGAUAUCGAGGUUAGUACAUGAGGAUCACCCAUGUUAUCCAGGUGUCGGUUCGAGAAGGCAUGUCCG | – | – | 461 | 753 |

| Sequence | apparent Kd [1] [nM] | apparent Kd [2] [nM] | apparent Kd [3] [nM] | apparent Kd [4] [nM] |
| --- | --- | --- | --- | --- |
| AACUGACAUGAGGAUCACCCAUGUCAGGAUAUGACUUCAAAAUAAAAAUAAAAUGAUGUCAGAAGGGACAUGGA | – | – | 22.6 | 36.1 |
| GUUUUUUCUCAUGUACAUGAGGAACAUGAGGAUCACCCAUGUAGAAGGAAUUUUUUUAAGUUUAGUUAGGAUAUACAUAUAUUG | – | – | 48.8 | 28.6 |
| GGAUAGGACAGAGGAUAUACGUGCUAGAGAUACUAGCAAAAUUUCCUCACAUGAGGAUCACCCAUGUAGAAGGCUGUCCUCUCG | – | – | 18 | 409 |
| AUGGAUACCACAGGAUAUGCCCGGGAUACCCGGGCAGAAGGGUGGUCCAUCCUAUGUAAAUACAUGAGGAUCACCCAUGUGUCC | 351 | 257 | – | – |
| UGCAUGUAAGGAUAUGCACUGCGCGAGCCUGACUCGCAAAGGCAGAAGGUACAUGAGGAUCACCCAUGUGAGAA | – | – | 72.6 | 64.6 |
| UUGGACGUCGUAGGAUAUGUAGGAUAUUCCUACAUGAGGAUCACCCAUGUUGACAUGGAAGAAGGACAGAAGGACGCUGUCCAU | 576 | 8.85 | – | – |
| UCAUGGUAGCAGGAUAUGCUUGUAAUUUUUUUUGCAGAAGGGCUUACAUGAGGAUCACCCAUGUGUUAGGUCUA | – | – | 32.8 | 46.7 |
| GACUUGCGCACAGGAUAUCCACAGAGCGGACGUGGAGAAGGGUGACAUGAGGAUCACCCAUGUACGUAAGUCUGGAUCACUUCC | 29.4 | 26.1 | – | – |
| CUUUUGUGAGGAUAUUAGUAGUAAAAAAAUAAAAUUACUACUGAGAAGGCACAUGAGGAUCACCCAUGUUCUUC | – | – | 19 | 98.1 |
| UACAUGGAACAGAAGGGCAAUUUAUUUAAUUAUUAUUUAGAACAGCUUUGCAGGAUAUGUUUAACAUGAGGAUCACCCAUGUAC | 57.6 | 17.4 | – | – |
| UGAGCUUGAGGAUAUACAUGACGUGCCGUAGCACGAGGUCUACAUGAGGAUCACCCAUGUAGAAGGCAAGUUCU | – | – | 29.6 | 192 |
| GUCAGCUCGUGAGGAUAUACAACACUGCUUCGGCAGUGUAUUGAGAUCACAUGAGGAUCACCCAUGUAGAAGGCACGAGCUGAU | – | – | 12.9 | 225 |
| CCAUAAAGGUAGGAUAUCGAUUUUAAUUAAUAUCGAGAAGGGUCAACAUGAGGAUCACCCAUGUCAGCAUGUAA | – | – | 60.9 | 58.7 |
| AUUUGAAGGUAGAAGGGUGACAUGAGGAUCACCCAUGUGCGAGCAUCGGACGAAGAUGGCUCGCCACAGGAUAUACCUUCAAAU | 36.7 | 46.3 | – | – |
| GGACGACACAUGAACAUGAGGAUCACCCAUGUAACUAGACAUGAGGAUAUGGAUCCUAAUUGGAUCCAGAAGGCAUGGUCGUCC | 179 | 31.7 | – | – |
| GGAGGACAUCAAUACAUGAGGAUCACCCAUGUCGAAUGAUAUGAGGAUAUGCAUCGGAAAACGAUGUAGAAGGCAUAGUCCUCC | 15.1 | 6.06 | – | – |
| AUAUCUAUGUAAGGAUAUAGAUGGUAUACGCCUCCGACAUGAGGAUCACCCAUGUUAUAUUUUGUCUAGAAGGUACAUUGUCGG | 383 | 305 | – | – |
| GAAAAGGUAGGAUAUACGAAAAAAAAGGGUAGAAAAAAUACACAUGAGGAUCACCCAUGUAGAAGGACCAAAAG | – | – | 31.5 | 130 |
| CGCUAUGACAUAGGAUAUUGAUACAUGAGGAUCACCCAUGUCAACCAUGAAGCUCGAUUUGUUGACAAGAAGGAUGUGGUAGCG | 165 | 44.7 | – | – |
| GCUCGAUGCGCUGAGCACAUGAGGAUCACCCAUGUAAAUGGUCAGGAUAUUUACGUGCUUUAUGUAGAGAAGGGACUAUCGAGC | 630 | 59.4 | – | – |
| CAUAACUUUGAUCUCUCCUACAUGAGGAUCACCCAUGUUGAGAGAAGGAGGCGGCAGAGUGCUGCCUAGGAUAUCUGAAGGGUC | – | – | 6.19 | 7.28 |
| UUUACAUGAGGAUCACCCAUGUCUGUCACACGGAGGUGCAAUCAGGAUAUGAUCUCAAGAAUGAAUUAGAAGGGAUAGGGAGGG | 187 | 234 | – | – |
| GCGUAUUAGGUGUAGCUAGACAUUCAAGAAGGGUGAAGAACAUGAGGAUCACCCAUGUAGUUGUUACAGGAUAUUGAUUUACGC | 785 | 260 | – | – |
| CCCGACUAGAAGUCGGUACGGAGGAGAAGGCGCCUCCUGGGUCCACAUGAGGAUCACCCAUGUGGCGAGGAUAUCCUCAGUUUU | – | – | 14.2 | 74 |
| GUCAGCUCGUGAGGAUAUACAUGUGCUGGAAACAGCACUAUUAAGAUCACAUGAGGAUCACCCAUGUAGAAGGCACGAGCUGAU | – | – | 47.3 | 630 |
| CCCGUGUUAGGAUAUACGGCACACCCACAAACGGGUAUAUAGUAGAAGGAACAUGAGGAUCACCCAUGUAAAAC | – | – | 20.2 | 46.5 |
| CAGGUGUUAGGAUAUCGGAGAUCGAGACCGACGGGAUGAGCCGAGAAGGAACAUGAGGAUCACCCAUGUAGGUG | – | – | 575 | 247 |

— the EternaBench riboswitch data
